Screens as filed in PubChem.
IDH1 mut inh: inhibitors of human IDH1 R132H; inhibition, % at 10 µM; AID 624101; IDH1 R132H reductase, diaphorase/resazurin fluorescence, 60 min; actives 0.18% (n = 70,000); O75874; in the data active = inhibition above about 34%;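 note: 0% = DMSO and 100% = no enzyme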
Target sequence (O75874 whole entry R132H): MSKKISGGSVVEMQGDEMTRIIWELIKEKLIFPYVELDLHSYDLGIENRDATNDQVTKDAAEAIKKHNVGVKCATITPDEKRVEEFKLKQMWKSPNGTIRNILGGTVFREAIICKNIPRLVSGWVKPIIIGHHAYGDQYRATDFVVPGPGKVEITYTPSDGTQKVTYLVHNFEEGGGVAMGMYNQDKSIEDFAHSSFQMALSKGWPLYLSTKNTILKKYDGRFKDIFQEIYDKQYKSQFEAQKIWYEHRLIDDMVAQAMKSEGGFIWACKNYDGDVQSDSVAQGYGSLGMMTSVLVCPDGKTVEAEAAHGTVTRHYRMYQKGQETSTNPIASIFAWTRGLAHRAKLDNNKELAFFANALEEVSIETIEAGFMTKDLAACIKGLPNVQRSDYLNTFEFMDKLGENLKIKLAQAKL
Pf Dd2 inh: inhibitors of Plasmodium falciparum Dd2 growth. P. falciparum Dd2 growth, SYBR Green, 72 h; stronger effect = lower value. activity change, % at 10 µM. actives 2.3% (n = 94,000). AID 1159554; in the data active = activity change below about -80%
GASC1 inh: KDM4C (human) demethylase inhibition; actives 0.15% (n = 96,000); GST-KDM4C 2-372, H3K9me3 peptide, LANCE TR-FRET; inhibition, % at 12.5 µM;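 active = mean replicate inhibition above about 25%, with at least 55% of replicates also reaching it, limit read from the data, passing the limit was not always enough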
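Compound: one test concentration per compound; Material: GST-GASC-1 enzyme fragment 2-372; Amount: GASC-1 enzyme at 10 nM final in reaction; Also added: H3K9me3 peptide substrate, Fe(II), 2-oxoglutarate; Technique: LANCE TR-FRET; Times: 30 min demethylation and 1 h detection at room temperature.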
* hit, by the source's call; . = no result shown; ! = a repeat was not active. This excerpt belongs to a sample that is enriched for hits.

SMILES | IDH1 mut inh | Pf Dd2 inh | GASC1 inh
O=C(CN1CCOCC1)N1CCCCN2[C@H](CO)[C@H](c3ccc(/C=C/c4ccccc4)cc3)[C@@H]2C1 | . | -9.2 | -1.5
COc1ccc(S(=O)(=O)N(C)C[C@@H]2OCCCC[C@H](C)Oc3ccc(NS(=O)(=O)c4cccs4)cc3C(=O)N([C@H](C)CO)C[C@H]2C)cc1 | . | -48.8 | -0.9
COc1ccc(S(=O)(=O)N(C)C[C@H]2OCCCC[C@H](C)Oc3ccc(NS(=O)(=O)c4ccccc4)cc3C(=O)N([C@@H](C)CO)C[C@@H]2C)cc1 | . | . | -0.8
COc1ccc(NC(=O)N2CC3(C2)CN(C(=O)C2CCC2)[C@H](CO)c2c3c3ccc(OC)cc3n2C)cc1 | . | -88.0* | -1.1
COc1ccc(NC(=O)N(C)C[C@H]2OCCCC[C@@H](C)Oc3ccc(NC(=O)c4ccccc4)cc3C(=O)N([C@@H](C)CO)C[C@H]2C)cc1 | . | -61.7 | 2.2
CCCNC(=O)N1C[C@H](O)COC[C@H]2O[C@@H](CC(=O)O)CC[C@@H]21 | . | 33.5 | -3.2
C[C@@H]1CN([C@@H](C)CO)C(=O)c2cc(NC(=O)Nc3ccc(F)cc3)ccc2O[C@@H](C)CCCCO[C@H]1CN(C)CC1CCCCC1 | 4.3 | -77.6 | -1.3
CNC[C@H]1Oc2ccc(NS(=O)(=O)c3cn(C)cn3)cc2C(=O)N([C@H](C)CO)C[C@@H]1C | -0.3 | 10.6 | 1.2
Cc1ccc(S(=O)(=O)Nc2ccc3c(c2)C(=O)N([C@H](C)CO)C[C@@H](C)[C@H](CN(C)S(=O)(=O)c2ccc(Cl)cc2)OCCCC[C@@H](C)O3)cc1 | -3.1 | -80.9* | 7.7
Cc1cc(O)cc(Oc2cc(C)cc(O)c2O)c1 | 55.8* | . | .
C[C@@H]1CCCCO[C@@H](CN(C)Cc2ccc(Cl)c(Cl)c2)[C@H](C)CN([C@H](C)CO)C(=O)c2cc(NC(=O)Nc3ccccc3)ccc2O1 | . | -82.6* | -0.8
C[C@H]1CN([C@@H](C)CO)C(=O)c2cc(NC(=O)CCCN(C)C)ccc2O[C@H]1CN(C)S(C)(=O)=O | -7.7 | 14.7 | 1.1
C[C@@H]1CN([C@@H](C)CO)C(=O)c2c(c3ccccc3n2C)-c2ccccc2CO[C@H]1CN(C)S(=O)(=O)c1ccc(Cl)cc1 | . | -75.2 | -0.9
C[C@@H]1CCCCO[C@H](CN(C)Cc2ccc3c(c2)OCO3)[C@@H](C)CN([C@H](C)CO)C(=O)c2cc(NC(=O)Nc3cccc4ccccc34)ccc2O1 | 1.4 | 16.2 | -2.9
COc1ccc(S(=O)(=O)Nc2ccc3c(c2)C(=O)N([C@H](C)CO)C[C@@H](C)[C@@H](CN(C)C(=O)Nc2cccc4ccccc24)OCCCC[C@@H](C)O3)cc1 | . | -85.7* | -1.5
C[C@@H]1CCCCO[C@@H](CN(C)C(=O)Nc2cccc3ccccc23)[C@@H](C)CN([C@@H](C)CO)C(=O)c2cc(NC(=O)C3CCCCC3)ccc2O1 | . | -89.6* | -5.9
Cc1cc(-c2ccc(N=Nc3cc(S(=O)(=O)O)c4ccccc4c3N)c(C)c2)ccc1N=Nc1cc(S(=O)(=O)O)c2ccccc2c1N | 42.6* | . | .
COc1ccc(C#Cc2ccc3c(c2)O[C@H](CN(C)C(=O)Nc2cccc(OC)c2)[C@@H](C)CN([C@@H](C)CO)S3(=O)=O)cc1 | 0.6 | -85.2* | -5.7
O=[N+]([O-])c1ccccc1NCCNS(=O)(=O)c1ccc(Cl)c(Cl)c1 | -1.0 | . | .
C[C@H]1CN([C@@H](C)CO)C(=O)c2cccc(NC(=O)CCCCCC(=O)Nc3ccccc3N)c2O[C@H]1CN(C)Cc1ccncc1 | . | 22.7 | -0.2
N#C[C@@H]1[C@@H](c2ccc(C#CC3CC3)cc2)[C@H](CO)N1S(=O)(=O)c1ccccc1 | . | -63.6 | 0.2
C[C@@H]1CN([C@@H](C)CO)S(=O)(=O)c2ccc(C#CC3(O)CCCC3)cc2O[C@H]1CN(C)C(=O)c1ccccc1 | -0.3 | -86.1* | 0.4
C[C@@H]1CN([C@H](C)CO)C(=O)c2cc(NS(=O)(=O)c3ccc(Cl)cc3)ccc2O[C@@H](C)CCCCO[C@H]1CN(C)C(=O)Nc1ccccc1 | 0.9 | -66.3 | -0.4
COc1ccc2c3c(n(C)c2c1)[C@H](CO)N(C(=O)NC(C)C)CC31CN(Cc2nccs2)C1 | . | -2.8 | 1.2
COc1ccc(S(=O)(=O)N2CC[C@@H]3[C@H]2c2cc(C#Cc4ccccc4OC)ccc2N[C@@H]3CO)cc1 | . | -83.3* | -1.4
SMILES | IDH1 mut inh | Pf Dd2 inh | GASC1 inh
Cc1noc(C)c1S(=O)(=O)Nc1ccc2c(c1)C(=O)N([C@@H](C)CO)C[C@H](C)[C@H](CN(C)S(=O)(=O)c1ccc(Cl)cc1)OCCCC[C@@H](C)O2 | . | -72.9 | 0.1
C[C@H]1CCCCO[C@H](CN(C)C(=O)Cc2ccccc2)[C@@H](C)CN([C@@H](C)CO)C(=O)c2cc(NS(=O)(=O)c3ccc(F)cc3)ccc2O1 | . | -43.8 | -2.0
C[C@H](CO)N1C[C@H](C)[C@H](CN(C)CC2CCCCC2)OCCCC[C@H](C)Oc2ccc(NC(=O)Nc3ccc(F)cc3)cc2C1=O | 5.0 | -86.7* | 0.5
O=C(N[C@@H]1CC[C@H](CCNS(=O)(=O)c2ccc(F)cc2)O[C@@H]1CO)c1cccc(F)c1 | -0.2 | . | -0.8
CC=Cc1ccc2n(c1=O)C[C@H]1[C@H](CO)[C@@H](C(=O)NCc3ccc(F)cc3)[C@@H]2N1CCC (mixture of isomers) | . | . | 1.1
Cc1ccc(S(=O)(=O)Nc2ccc3c(c2)C(=O)N([C@@H](C)CO)C[C@H](C)[C@H](CN(C)Cc2ccccc2)OCCCC[C@H](C)O3)cc1 | . | -55.3 | 0.3
COc1cccc(-c2ccc(C3[C@H]4CNC[C@@H]3N4C(=O)NC3CCCCC3)cc2)c1 (stereo not given in full) | . | -42.5 | 20.7
COc1ccc2c3c(n(C)c2c1)[C@@H](CO)N(CC1CC1)CC31CCN(C(=O)Nc2ccccc2)CC1 | . | -73.4 | 1.4
CCCNC(=O)N1[C@H](CO)[C@H](c2ccccc2)[C@H]1CNC(=O)c1ccc(F)cc1 | . | 12.5 | -0.4
Cc1noc(C)c1S(=O)(=O)Nc1ccc2c(c1)C(=O)N([C@@H](C)CO)C[C@H](C)[C@@H](CN(C)S(=O)(=O)c1ccc(Cl)cc1)OCCCC[C@@H](C)O2 | . | -83.6* | -0.4
C[C@H]1CN([C@@H](C)CO)C(=O)Cc2cc(NC(=O)C3CCCCC3)ccc2O[C@H]1CN(C)S(C)(=O)=O | -0.7 | 14.3 | 0.1
O=C(CN1C(=O)c2cccc3cccc(c23)C1=O)NCC(O)c1ccccc1 (stereo not given) | 0.2 | . | .
C[C@@H]1CCCCO[C@H](CN(C)Cc2ccc(C(F)(F)F)cc2)[C@H](C)CN([C@@H](C)CO)C(=O)c2cc(NC(=O)Nc3cccc4ccccc34)ccc2O1 | . | -43.2 | -0.9
C[C@@H]1CCCCO[C@H](CN(C)Cc2ccc(Cl)c(Cl)c2)[C@@H](C)CN([C@H](C)CO)C(=O)c2cc(NC(=O)Nc3ccc(F)cc3)ccc2O1 | -0.9 | -3.0 | -1.2
Fc1cccc(-c2ccc(C3[C@@H]4CN(Cc5cncnc5)C[C@H]3N4)cc2)c1 (stereo not given in full) | . | -86.2*! | 1.5
